CHO parental Ca: counter-screen: ATP calcium response change in parental CHO cells; AID 463079; inhibition, % at 5.6 µM; parental CHO-K1, ATP-induced calcium, Fluo-8 fluorescence; 330,000 tested, 0.63% active;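 active = inhibition above that plate's mean sample inhibition plus 3 SD, cut at about 26% in these data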
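Measured by: calcium-sensitive Fluo-8 fluorescence / Test system: CHO parental line / Controls: ATP-challenged DMSO wells low, unchallenged DMSO wells high / Measure: % inhibition / Compound: single nominal dose of 5.6 µM per compound / Replicates: single well per compound, no replicates / Reagent: ATP as calcium-mobilizing challenge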
TAAR1 antag: antagonists of human TAAR1; 360,000 tested, 1.5% active; inhibition, % at 3 µM; CHO RD-HGA16 TAAR1, Fluo-8 calcium fluorescence, antagonist;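 active = inhibition above a per-plate cutoff, the mean inhibition of test compounds on that plate plus 3 SD, cut at about 49% in these data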
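test system = CHO RD-HGA16 cells bearing hTAAR1 | replication = singlicate | controls = DMSO-only wells and EC80 β-PEA-stimulated wells | reagent = EC80 β-phenethylamine stimulus | read-out basis = percent inhibition of PEA-evoked calcium signal, max/basal emission ratio | schedule = seeding 17-24 h prior, 75-min 37 °C, 30-min RT dye loading | signal = kinetic Fluo-8 calcium fluorescence measurement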
OX1R antag-1: human HCRTR1 antagonism; O43613; CHO/OX1R cells, Fluo-8 calcium fluorescence, orexin A; inhibition, % at 5 µM; 330,000 tested, 0.43% active; AID 434989;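 active = inhibition above its plate's threshold, mean inhibition of all tested compounds on the plate plus 3 SD, cut at about 37% in these data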
Target sequence (O43613 whole entry, looked up): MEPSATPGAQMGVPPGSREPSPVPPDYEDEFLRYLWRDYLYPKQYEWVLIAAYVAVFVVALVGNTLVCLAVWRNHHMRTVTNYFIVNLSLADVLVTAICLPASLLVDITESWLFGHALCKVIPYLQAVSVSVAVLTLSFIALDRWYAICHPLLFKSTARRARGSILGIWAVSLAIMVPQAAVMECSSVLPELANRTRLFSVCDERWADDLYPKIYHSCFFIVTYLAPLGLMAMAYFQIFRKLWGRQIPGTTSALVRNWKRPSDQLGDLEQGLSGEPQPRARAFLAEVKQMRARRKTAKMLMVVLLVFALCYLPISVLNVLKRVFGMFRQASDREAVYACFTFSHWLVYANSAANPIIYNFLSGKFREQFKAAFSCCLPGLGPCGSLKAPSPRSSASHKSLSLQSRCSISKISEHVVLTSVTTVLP
GPR7 antagonist: human neuropeptides B/W receptor 1 antagonism; P48145; GPR7-expressing cells, fluorescence antagonist assay; inhibition, % at 4.4 µM; 290,000 tested, 1.1% active; in the data active = inhibition above about 16%, passing the limit was not always enough;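 also: cells stimulated with the agonist NPW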
TAAR1 ag: human TAAR1 agonism; AID 624467; Q96RJ0; activation, % at 3 µM; 360,000 tested, 0.99% active; CHO RD-HGA16 TAAR1, Fluo-8 calcium fluorescence; vehicle wells 0%, saturating PEA agonist 100%;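 active = activation above the mean activation of all test compounds in the run plus 3 SD, cut at about 38% in these data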
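Benchmarks: low control DMSO, high control PEA (EC100); System: CHO RD-HGA16 cells carrying human TAAR1 plus Gα16; Detection: Fluo-8 fluorescence, 5 s baseline then 140 s kinetic read; Schedule: 17-24 h plating, Fluo-8 75 min 37 °C, 30 min RT; Read-out basis: % activation from peak over basal fluorescence ratio, DMSO-to-PEA scaled.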
OX1R antag-2: antagonists of human orexin 1 receptor (OX1R). O43613. OX1R-expressing cells, FRET antagonist read-out. inhibition, % at 6.6 µM. 330,000 tested, 1.8% active. AID 485270; in the data active = inhibition mostly above about 38%, no sharp cut-off; inactive = mostly below about 40%
A number is an active result. An excerpt weighted towards active compounds, which were near 4.6% of everything screened.

CN1CCN(CC(=O)Nc2nc(-c3ccccc3)cs2)CC1 was read as CHO parental Ca inactive, TAAR1 antag inactive, OX1R antag-1 inactive, GPR7 antagonist inactive, TAAR1 ag inactive and OX1R antag-2 inactive.
For O=C(Oc1cccc(Nc2ncnc3ccccc23)c1)c1ccccc1Cl the results were CHO parental Ca 71.0, TAAR1 antag 73.6, OX1R antag-1 53.0, GPR7 antagonist inactive, TAAR1 ag inactive and OX1R antag-2 95.2.
`CC1CCN(C(=S)Nc2ccc(SC(F)F)cc2)CC1` gave CHO parental Ca inactive, TAAR1 antag inactive, OX1R antag-1 inactive, GPR7 antagonist inactive, TAAR1 ag inactive and OX1R antag-2 inactive.
`CCCNC(=O)C1(C)CCN(C(=O)c2c(Cl)cccc2Cl)C1` (stereo unspecified) gave TAAR1 antag inactive and TAAR1 ag inactive.
O=C(Nc1ccc(S(=O)(=O)Nc2ccc(Cl)cc2)cc1)C1CCCO1 (stereo unspecified) was read as CHO parental Ca inactive, TAAR1 antag inactive, OX1R antag-1 inactive, GPR7 antagonist inactive, TAAR1 ag 41.1 and OX1R antag-2 inactive.
Screening COc1ccccc1NC(=O)C1=C(C)Nc2nnnn2C1c1cc(Br)ccc1OC (stereo unspecified) returned CHO parental Ca inactive, TAAR1 antag inactive, OX1R antag-1 inactive, GPR7 antagonist inactive, TAAR1 ag 48 and OX1R antag-2 inactive.
For CC1(Oc2cccnc2Cl)CCN(Cc2ccc(OC(F)(F)F)cc2)C1 (stereo unspecified) the results were TAAR1 antag inactive and TAAR1 ag inactive.
`CS(=O)(=O)O/N=C1\CCCCC1c1ccc([N+](=O)[O-])cc1[N+](=O)[O-]` (stereo unspecified) gave CHO parental Ca inactive, TAAR1 antag inactive, OX1R antag-1 inactive, GPR7 antagonist inactive, TAAR1 ag inactive and OX1R antag-2 49.4.
Fc1cccc(C[n+]2csc3ccccc32)c1 was read as CHO parental Ca inactive, TAAR1 antag inactive, OX1R antag-1 inactive, GPR7 antagonist inactive, TAAR1 ag inactive and OX1R antag-2 inactive.
`O=c1[nH]c2cc(C(F)(F)F)ccc2n1-c1cc(C(F)(F)F)ccc1O` gave CHO parental Ca 83.8, TAAR1 antag inactive, OX1R antag-1 51.2, TAAR1 ag inactive and OX1R antag-2 inactive.
`O=C(CCN1CCOCC1)NNC(=O)c1ccc([N+](=O)[O-])cc1[N+](=O)[O-]` gave CHO parental Ca inactive, TAAR1 antag inactive, OX1R antag-1 inactive, TAAR1 ag inactive and OX1R antag-2 49.
For Cc1ccc(-c2cc(NC(=O)Cc3c[nH]c4ccccc34)ccc2N(C)c2cccnc2)cc1 the results were TAAR1 antag inactive and TAAR1 ag inactive.
CCOC(=O)CSc1nc(-c2ccccc2)nc2ccc(F)cc12 was read as CHO parental Ca inactive, TAAR1 antag inactive, OX1R antag-1 inactive, GPR7 antagonist inactive, TAAR1 ag inactive and OX1R antag-2 inactive.
`CC1=C(C(=O)NC2CCCc3c2cnn3-c2cccc(C)c2C)OCCO1` (stereo unspecified) gave CHO parental Ca inactive, TAAR1 antag inactive, OX1R antag-1 inactive, GPR7 antagonist inactive, TAAR1 ag inactive and OX1R antag-2 67.3.
For CCC(=O)CN(Cc1cc(OC)ccc1OC)S(=O)(=O)c1ccccc1Br the results were CHO parental Ca inactive, TAAR1 antag inactive, OX1R antag-1 inactive, TAAR1 ag inactive and OX1R antag-2 inactive.
O=C1CCC(NC(=O)Cc2ccccc2)C(=O)N1 (stereo unspecified) was read as TAAR1 antag inactive and TAAR1 ag inactive.
CC(SCC(=O)Nc1ccc(S(=O)(=O)N2CCCCC2)cc1)C(=O)O (stereo unspecified) was read as CHO parental Ca inactive, TAAR1 antag inactive, OX1R antag-1 inactive, GPR7 antagonist 18.6, TAAR1 ag inactive and OX1R antag-2 inactive.
`COc1ccc(N2CCN(C(=O)c3cc(N4C(=O)C5C6CCC(C6)C5C4=O)ccc3Cl)CC2)cc1` (stereo unspecified) gave CHO parental Ca inactive, TAAR1 antag inactive, OX1R antag-1 inactive, GPR7 antagonist 20, TAAR1 ag inactive and OX1R antag-2 inactive.
For CN(C)S(=O)(=O)c1cccc(NC(=O)CSc2ncnc3ccccc23)c1 the results were CHO parental Ca 29, TAAR1 antag inactive, OX1R antag-1 inactive, GPR7 antagonist inactive, TAAR1 ag inactive and OX1R antag-2 inactive.
`O=[N+]([O-])c1ccc(Nc2ccccn2)c([N+](=O)[O-])c1` gave CHO parental Ca inactive, TAAR1 antag inactive, OX1R antag-1 inactive, GPR7 antagonist inactive, TAAR1 ag inactive and OX1R antag-2 36.
`CCn1c(SCC(=O)N(C)CC(=O)Nc2cccc(OC)c2)nnc1-c1ccco1` gave CHO parental Ca inactive, TAAR1 antag inactive, OX1R antag-1 inactive, TAAR1 ag inactive and OX1R antag-2 40.
O=C(NC(=S)N1CCN(c2ccc([N+](=O)[O-])cc2)CC1)c1ccc(F)cc1 was read as CHO parental Ca inactive, TAAR1 antag inactive, OX1R antag-1 inactive, GPR7 antagonist inactive, TAAR1 ag inactive and OX1R antag-2 55.9.
For CCOC(=O)c1csc(-c2sccc2Br)n1 the results were CHO parental Ca inactive, TAAR1 antag inactive, OX1R antag-1 inactive, GPR7 antagonist inactive, TAAR1 ag inactive and OX1R antag-2 44.9.
For COc1ccc(Nc2nc3ccc(OC)cc3s2)cc1 the results were CHO parental Ca inactive, TAAR1 antag inactive, OX1R antag-1 inactive, GPR7 antagonist inactive, TAAR1 ag inactive and OX1R antag-2 inactive.
For O=C1C(Cl)=C(NCCCN2CCOCC2)C(=O)N1CCc1ccccc1 the results were CHO parental Ca inactive, TAAR1 antag inactive, OX1R antag-1 inactive, GPR7 antagonist inactive, TAAR1 ag inactive and OX1R antag-2 inactive.
Cc1cc(C(=O)COC(=O)C2=COCCO2)c(C)n1-c1ccccc1 was read as CHO parental Ca inactive, TAAR1 antag inactive, OX1R antag-1 inactive, TAAR1 ag inactive and OX1R antag-2 inactive.
For COc1ccc(NC(=O)c2c(C(F)(F)F)nn(C)c2SCc2ccccc2Cl)cc1 the results were CHO parental Ca 46, TAAR1 antag inactive, OX1R antag-1 inactive, GPR7 antagonist inactive, TAAR1 ag inactive and OX1R antag-2 inactive.
Screening CCCCCCCCN1C(=O)N(Cc2ccc(OC)cc2)S(=O)(=O)c2ccc(F)cc21 returned TAAR1 antag inactive and TAAR1 ag inactive.
Screening O=C(CNC(=O)c1cc(Cl)cc([N+](=O)[O-])c1)OCC(=O)N1CCCCC1 returned CHO parental Ca inactive, TAAR1 antag inactive, OX1R antag-1 inactive, TAAR1 ag inactive and OX1R antag-2 41.
`O=C(Nc1ccccc1)c1cc([N+](=O)[O-])ccc1NCc1cccnc1` gave CHO parental Ca inactive, TAAR1 antag inactive, OX1R antag-1 inactive, GPR7 antagonist inactive, TAAR1 ag inactive and OX1R antag-2 inactive.
